Calls of active or inactive are those of the source. No cut-off for these calls is given here.

Data set [1] concerns Ca-Ski. As to the kind of experiment: Cell cycle arrest in human CaSki cells assessed as accumulation at G0/G1 phase at 4 uM after 72 hrs by propidium iodide staining based flow cytometric analysis (reference value: 77.6%). Type of data set: functional. (Flow cytometry measures light scatter and fluorescence of single cells or particles in a stream.)
Data set [2] has as its system Ca-Ski. The experiment in a line: Induction of apoptosis in human CaSki cells assessed as apoptotic cells at 4 uM after 48 hrs by Annexin V-FITC/PI double staining based flow cytometric analysis (reference value: […]). Type of data set: functional.
Data set [3] concerns SiHa. The experiment in a line: Induction of apoptosis in human SiHa cells assessed as viable cells at 4 uM after 24 hrs by Annexin V-FITC/PI double staining based flow cytometric analysis (reference value: 90.8%). Type of data set: functional. As to conditions: read-out: Activity.
The subject of data set [4] is Ca-Ski. As to the kind of experiment: Inhibition of colony formation in human CaSki cells at 2 to 4 uM afer 1 week by crystal violet staining based assay. Type of data set: functional, cell-based. A digest of the protocol: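 Cells were grown in DMEM with 10% FBS, seeded at 1 × 10^3 cells/ml in six-well plates, incubated overnight, then exposed to 2 or 4 μM at 37 °C under 5% CO2 for one week. Colonies were fixed with 4% paraformaldehyde, stained with 0.5% crystal violet and photographed.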

Data set [5] addresses Casein kinase II subunit alpha (Homo sapiens) (UniProt P68400). The experiment in a line: Potency index, ratio for inhibition activity of apigenin to test compound for inhibition of CK2alpha in human HeLa cells after 48 hrs by Western blot analysis. Type of data set: cell-based. The essentials: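 Cells plated at 1 × 10^6 per 100 mm dish and treated next day for 48 h with test compound (2 or 4 μM) or apigenin (10, 20 or 40 μM). RIPA lysates with protease inhibitors; equal protein loaded for SDS-PAGE, then PVDF transfer. Blocked in 5% milk/TBST (3% BSA for CK2α); anti-SIX1 or anti-CK2α 1:500, HRP secondary 1:2000; chemiluminescent detection.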
A general note: Immunoblotting shows a protein as a band on a membrane.

The target of data set [6] is Protein E6 (Human papillomavirus 16) (UniProt P03126). The experiment in a line: Inhibition of Human papillomavirus type16 derived E6 in human CaSki cells assessed as increase in p53 protein expression at 2 to 4 uM after 48 hrs by Western blot analysis. As to conditions: Ca-Ski. Type of data set: cell-based. A digest of the protocol: (§1)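 Cells were seeded at 1 × 10^6 per 100 mm dish and treated next day with 2 or 4 μM for 48 h. They were trypsinised, PBS-washed and lysed in RIPA with protease inhibitors. Equal protein was run on SDS-PAGE and transferred to PVDF. Primary antibodies were used at 1:500, with BSA 3% for blocking and antibodies for CK2α, Rb and pRb, otherwise 5% milk in TBST. HRP secondary at 1:2000, chemiluminescence detection.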
Sequence of Protein E6 (Human papillomavirus 16) (P03126 whole entry): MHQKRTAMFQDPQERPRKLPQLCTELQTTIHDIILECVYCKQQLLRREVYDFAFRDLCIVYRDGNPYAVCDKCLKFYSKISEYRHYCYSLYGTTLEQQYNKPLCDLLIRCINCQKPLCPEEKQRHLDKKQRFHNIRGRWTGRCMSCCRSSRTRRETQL

Data set [7] is described as follows: Toxicity in po dosed rat. Type of data set: organism-based. The note with it: in vivo.
For data set [8], the system named is C-33-A. As to the kind of experiment: Cell cycle arrest in human C33A cells assessed as accumulation at Sub G1 phase at 4 uM after 24 hrs by propidium iodide staining based flow cytometric analysis (reference value: 0.7%). Type of data set: functional. A digest of the protocol: (§2)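 Cells in DMEM/10% FBS at 37 °C, 5% CO2 were given 4 μM for 24, 48 or 72 h, with DMSO as control. After trypsinization they were fixed in chilled 70% ethanol on ice for 30 min, treated with RNase A (1 mg/mL) for 30 min at room temperature, and stained with PI (20 μg/mL). At least 10 000 events were read by flow cytometry to give sub-G1, G0/G1, S and G2/M fractions; mean ± SEM.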

The subject of data set [9] is Ca-Ski. As to the kind of experiment: Effect on total-Rb in human CaSki cells assessed decrease in Rb protein level at 2 to 4 uM after 48 hrs by Western blot analysis. Type of data set: ADME, cell-based. The essentials:
as §1

In data set [10] the target is T1, Homeobox protein SIX1 (Homo sapiens) (UniProt Q15475).
T1 sequence (whole entry): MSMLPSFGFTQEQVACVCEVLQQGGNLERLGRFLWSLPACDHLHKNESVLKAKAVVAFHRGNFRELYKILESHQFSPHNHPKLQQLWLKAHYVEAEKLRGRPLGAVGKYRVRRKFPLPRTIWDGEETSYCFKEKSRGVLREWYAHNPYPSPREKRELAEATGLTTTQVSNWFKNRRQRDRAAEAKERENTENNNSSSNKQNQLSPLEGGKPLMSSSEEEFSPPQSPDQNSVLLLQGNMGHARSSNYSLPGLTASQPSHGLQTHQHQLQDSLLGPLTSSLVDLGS
The experiment in a line: Inhibition of SIX1 in human C33A cells at 2 to 4 uM after 48 hrs by Western blot analysis. Type of data set: cell-based. As to conditions: C-33-A. A digest of the protocol: as §1

Data set [11] deals with Ca-Ski. As to the kind of experiment: Cell cycle arrest in human CaSki cells assessed as accumulation at G2/M phase at 4 uM after 24 hrs by propidium iodide staining based flow cytometric analysis (reference value: 27.4%). Type of data set: functional. A digest of the protocol:
as §2

The test system of data set [12] is HeLa. As to the kind of experiment: Cell cycle arrest in human HeLa cells assessed as accumulation at G0/G1 phase at 4 uM after 24 hrs by propidium iodide staining based flow cytometric analysis (reference value: 69.4%). Type of data set: functional. The essentials:
as §2

For data set [13], the system named is HeLa. The experiment in a line: Antiproliferative activity against human HeLa cells assessed as reduction in cell viability after 72 hrs by CellTiter-Glo assay. Type of data set: functional, cell-based. The essentials: (§3)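 ATP-based luminescent viability readout. Cells were grown in DMEM with 10% FBS, 2 mM L-glutamine and penicillin-streptomycin at 37 °C, 5% CO2. 2 × 10^4 cells/well were seeded, then exposed the next day to 0–40 μM for 24, 48 or 72 h. % viability = 100 × treated/control. IC50 was fitted from a sigmoid dose-response curve. Run at least three times in quadruplicate; mean ± SEM.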

Data set [14] deals with C-33-A. The experiment in a line: Induction of apoptosis in human C33A cells assessed as late apoptotic cells at 4 uM after 48 hrs by Annexin V-FITC/PI double staining based flow cytometric analysis (reference value: 2.5%). Type of data set: functional.
The test system of data set [15] is SiHa. As to the kind of experiment: Cell cycle arrest in human SiHa cells assessed as accumulation at G2/M phase at 4 uM after 24 hrs by propidium iodide staining based flow cytometric analysis (reference value: 17%). Type of data set: functional. The essentials:
as §2

Data set [16] relates to Ca-Ski. The experiment in a line: Cell cycle arrest in human CaSki cells assessed as increase in accumulation at G0/G1 phase at 4 uM incubated for 48 hrs by propidium iodide staining based flow cytometric analysis. Type of data set: functional. A digest of the protocol:
as §2

The test system of data set [17] is SiHa. The experiment in a line: Cell cycle arrest in human SiHa cells assessed as accumulation at G0/G1 phase at 4 uM after 24 hrs by propidium iodide staining based flow cytometric analysis (reference value: 69.9%). Type of data set: functional. The essentials:
as §2

The target of data set [18] is T1, Homeobox protein SIX1 (Homo sapiens). The experiment in a line: Inhibition of SIX1 in human SiHa cells at 2 to 4 uM after 48 hrs by Western blot analysis. Type of data set: cell-based. A digest of the protocol: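 SiHa cells in DMEM with 10% FBS were seeded at 1 × 10^6 per 100 mm dish and treated the next day at 2 or 4 μM for 48 h. Lysis was in RIPA buffer with protease inhibitors. Equal protein was run on SDS-PAGE and transferred to PVDF, blocked in 5% milk/TBST, probed with anti-SIX1 (1:500) then HRP secondary (1:2000), and detected by chemiluminescence.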

For data set [19], the system named is Ca-Ski. The experiment in a line: Cell cycle arrest in human CaSki cells assessed as decrease in accumulation at S phase at 4 uM incubated up to 72 hrs by propidium iodide staining based flow cytometric analysis. Type of data set: functional. The essentials: as §2
For data set [20], the system named is HeLa. The experiment in a line: Antiproliferative activity against human HeLa cells assessed as reduction in cell viability after 48 hrs by CellTiter-Glo assay. Type of data set: functional, cell-based. A digest of the protocol:
as §3

The subject of data set [21] is Ca-Ski. As to the kind of experiment: Cell cycle arrest in human CaSki cells assessed as accumulation at G0/G1 phase at 4 uM after 24 hrs by propidium iodide staining based flow cytometric analysis (reference value: 56%). Type of data set: functional. A digest of the protocol:
as §2

Data set [22] concerns HeLa. As to the kind of experiment: Antiproliferative activity against human HeLa cells assessed as reduction in cell viability after 24 hrs by CellTiter-Glo assay. Type of data set: functional, cell-based. A digest of the protocol: as §3
(ATP-based viability assays read luminescence as a measure of living cells.)

Sequence of Casein kinase II subunit alpha (Homo sapiens) (P68400 whole entry, looked up): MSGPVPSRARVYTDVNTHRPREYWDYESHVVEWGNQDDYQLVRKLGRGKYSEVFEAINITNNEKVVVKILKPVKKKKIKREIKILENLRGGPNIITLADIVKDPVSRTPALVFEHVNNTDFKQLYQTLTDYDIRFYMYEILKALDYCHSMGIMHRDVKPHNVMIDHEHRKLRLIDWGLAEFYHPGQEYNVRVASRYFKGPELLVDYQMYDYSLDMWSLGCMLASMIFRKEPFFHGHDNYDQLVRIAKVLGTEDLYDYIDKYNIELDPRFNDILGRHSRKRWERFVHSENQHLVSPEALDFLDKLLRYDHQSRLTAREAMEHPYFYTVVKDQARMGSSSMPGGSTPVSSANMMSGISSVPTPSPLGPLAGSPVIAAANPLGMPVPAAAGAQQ

The term LD50 denotes the dose expected to kill half of the subjects tested. As usually defined, the IC50 is the concentration needed to halve the response being measured. Regarding `O[C@]12C=C(c3nccc4c3[nH]c3ccccc34)[C@@H]3CCN(CCCC/C=C\CC1)C[C@@]31C[C@@H]3/C=C\CCCCN3[C@H]12` [MANZAMINE A], the Activity was 81.7% with Ca-Ski [1]; 23.2% with Ca-Ski [2]; 1.8% with C-33-A [8]; “Toxic” in the data set with Ca-Ski [9]; 15.2% in the data set with Ca-Ski [11]; 74.7% in the data set with HeLa [12]. Further, the Activity with C-33-A [14] came out at 15.7%; in the data set with SiHa [15], 9.2%; in the data set with SiHa [17], 85.3%; with Ca-Ski [21] it was 77.6%. Also, the viability at 4 µM in the data set with SiHa [3] was found to be 82.5%. Moreover, the inhibition result (with Ca-Ski [4]; in data set [6]; in data set [10]; in data set [18]) was “Active” in each case. In addition, the Ratio in data set [5] came to 10. The same compound displayed an LD50 in [7] of 200 to 300 mg/kg. For the same compound, the IC50 in the data set with HeLa [13] came to 5.3 µM; with HeLa [20] it was 4 µM; in the data set on HeLa [22] it was 11.8 µM. Besides, the “fold change (FC)” value with Ca-Ski [16] was determined as 1.5. The outcome in the data set on Ca-Ski [19] was Active.

For the origin of these results see ChEMBL document CHEMBL4602675, “The Marine Natural Product Manzamine A Inhibits Cervical Cancer by Targeting the SIX1 Protein” (J Nat Prod, 2020).
